Measured values gathered from unrelated publications.
Protocols differ between the studies behind these lines.
Target: Tyrosine-protein kinase TXK (TXK, Homo sapiens, UniProt P42681)
One construct used (P42681 1-527): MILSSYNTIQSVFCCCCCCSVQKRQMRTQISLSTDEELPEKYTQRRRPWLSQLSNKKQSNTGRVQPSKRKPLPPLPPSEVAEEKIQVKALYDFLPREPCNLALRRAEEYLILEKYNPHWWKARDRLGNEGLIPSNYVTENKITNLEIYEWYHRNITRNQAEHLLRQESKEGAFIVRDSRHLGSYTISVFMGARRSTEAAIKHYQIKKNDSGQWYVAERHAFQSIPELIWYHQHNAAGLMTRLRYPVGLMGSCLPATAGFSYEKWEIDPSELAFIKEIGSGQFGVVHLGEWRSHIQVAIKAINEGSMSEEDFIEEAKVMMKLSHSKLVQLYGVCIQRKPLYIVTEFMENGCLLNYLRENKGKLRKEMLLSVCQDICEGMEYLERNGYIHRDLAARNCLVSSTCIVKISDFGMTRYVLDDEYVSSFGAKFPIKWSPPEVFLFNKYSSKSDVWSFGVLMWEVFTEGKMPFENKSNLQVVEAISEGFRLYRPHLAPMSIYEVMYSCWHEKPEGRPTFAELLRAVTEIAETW

SMILES | test | setting | endpoint | result
CS(=O)(=O)CCNCc1ccc(-c2ccc3ncnc(Nc4ccc(OCc5cccc(F)c5)c(Cl)c4)c3c2)o1 | cell-free assay | 0.5 µM | remaining signal | 110%
CCCOc1ccc(OC)c(F)c1C(=O)c1ccc(C(=O)N[C@@H]2CNC[C@H]2NC(=O)c2ccc3[nH]ncc3c2)cc1 | enzyme activity, inhibitor | 10 µM | remaining activity | 64%
O=C(Nc1cnn(-c2csc(C(=O)NC3COC3)c2)c1)Nc1ccccc1Cl | enzyme activity, inhibitor | 5 µM | remaining activity | 89.8%
O=C(N[C@H]1CCCCC/C=C\C2C[C@@]2(C(=O)O)NC(=O)[C@@H]2C[C@@H](Oc3ccncc3)CN2C1=O)OC1CCCC1 (stereo partly drawn) | binding, competition with immobilised ligand | 1 µM | remaining binding | 87%
COc1cc2ncnc(Nc3ccc(Oc4ccccc4)cc3C)c2cc1OC | enzyme activity, inhibitor | 1 µM | inhibition | 16%
CCN(CC)c1ccc(C2=NNC(=O)CC2C)cc1[N+](=O)[O-] (stereo not drawn) | enzyme activity, inhibitor | 10 µM | remaining activity | 84%
CC(C)(C)c1nc2c(s1)c1nc(N)ncc1c1ccc(NS(=O)(=O)c3c(F)cccc3F)c(F)c12 | enzyme activity, inhibitor, radiometric | 1 µM | remaining activity | 71%
COc1cc2nccc(Oc3ccc(NC(=O)c4c5n(n(-c6ccc(F)cc6)c4=O)CCCC5)cc3)c2cc1OC | enzyme activity, inhibitor | 0.1 µM | inhibition | -2%
NS(=O)(=O)c1cc(NC(=O)Cc2ccccc2)ccc1Oc1cccc(Cl)c1 | binding, competition with immobilised ligand | 1 µM | remaining binding | 92%
O=C1NC(=O)c2cc(Nc3ccc(F)cc3)c(Nc3ccc(F)cc3)cc21 | cell-free assay | 0.5 µM | remaining signal | 84.1%
COc1cc(Cl)c(C(=O)N[C@@H](CN[C@H]2CC[C@@H](N)CC2)Cc2ccc(C#N)cc2)cc1-c1ccc(CN[C@H](C)c2ccc(C)cc2)o1 | enzyme activity, inhibitor | 1 µM | remaining activity | 88%
CCCCN(CCCC)C(=O)CN1C[C@@H](c2cc(OC)c3c(c2)OCO3)[C@H](C(=O)O)[C@H]1CC(C)(C)CCC | cell-free assay, competition with immobilised ligand | 1 µM | remaining binding | 100%
CC(C)(O)[C@H]1CC[C@H](Nc2ccc3ncc(-c4cccc(C(F)(F)F)c4)n3n2)CC1 | enzyme activity, inhibitor | 1 µM | remaining activity | 62.6%
Cc1ccc(C(=O)Nc2ccc(CN3CCN(C)CC3)c(C(F)(F)F)c2)cc1C#Cc1cnc2cccnn12 | enzyme activity, inhibitor | 23.5 nM | remaining activity | 25%
CCS(=O)(=O)c1cc2cc(C[C@](O)(CC(C)(C)c3ccc(F)cc3C(N)=O)C(F)(F)F)[nH]c2cn1 | cell-free assay, competition with immobilised ligand | 1 µM | remaining binding | 90%
O=C(Nc1cnn(-c2csc(C(=O)NC3COC3)c2)c1)Nc1c(F)cccc1Cl | enzyme activity, inhibitor | 5 µM | remaining activity | 90.8%
CCOc1cc(-c2nncn2C)ccc1Nc1ncc2cc(C)nc(NCC(C)(C)C)c2n1 | enzyme activity, inhibitor, FRET | 1 µM | inhibition | < 15%
O=C(NCc1ncc(C(F)(F)F)cc1Cl)c1ccc2c(c1)C1(CCS(=O)(=O)CC1)[C@@H](C1CC1)N2S(=O)(=O)c1ccc(F)cc1 | binding, competition with immobilised ligand | 1 µM | remaining binding | 83%
